A short description of series [1]: Protein binding in human plasma. Type of series: ADME, cell-free. The conditions noted are these: read-out: PPB.
In another series the test system is Vero. The series can be described thus: Cytotoxicity against African green monkey Vero cells after 72 hrs by MTS-PMS assay. The series is classed as cell-based. The conditions noted are these: Chlorocebus sabaeus. In general terms: Tetrazolium assays rely on reduction of a dye to a coloured formazan, in cell work by metabolically active cells.
The next series has as its target Cytochrome P450 3A4 (Homo sapiens, UniProt P08684). Description: Inhibition of CYP3A4 (unknown origin). Type of series: ADME.
The nature of series [2]: Ratio of AUC in mouse to MIC90 of replicating Mycobacterium tuberculosis H37Rv after 4 days by Alamar blue assay. The method, boiled down:
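Mouse plasma exposure (AUC_inf, µg*h/mL) divided by the MIC90 against replicating H37Rv from the aerobic MABA assay.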
A general note: Alamar Blue is a resazurin reagent that responds to reducing activity.

Series [3] relates to Mycobacterium tuberculosis. Description: Antitubercular activity against replicating Mycobacterium tuberculosis H37Rv after 4 days by Alamar blue assay. Type of series: functional. The conditions noted are these: 96 h. The method, boiled down: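 MIC90 against M. tuberculosis H37Rv under aerobic, replicating conditions (MABA). Tested at the Institute for Tuberculosis Research, University of Illinois at Chicago.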

The subject of series [4] is Mycobacterium tuberculosis. Description: Antitubercular activity against non-replicating Mycobacterium tuberculosis H37Rv after 10 days by LORA. Type of series: functional. The conditions noted are these: 240 h. In short, it runs like this:
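MIC90 against M. tuberculosis H37Rv under non-replicating conditions (LORA). Tested at the Institute for Tuberculosis Research, University of Illinois at Chicago.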

The source of these data is ChEMBL document CHEMBL4480421 (Bioorg Med Chem, 2019).

In brackets after ≈: the same amount, converted by molar mass. A value given as a limit tells only on which side of the number the result lay.

Chain of Cytochrome P450 3A4 (P08684 whole entry): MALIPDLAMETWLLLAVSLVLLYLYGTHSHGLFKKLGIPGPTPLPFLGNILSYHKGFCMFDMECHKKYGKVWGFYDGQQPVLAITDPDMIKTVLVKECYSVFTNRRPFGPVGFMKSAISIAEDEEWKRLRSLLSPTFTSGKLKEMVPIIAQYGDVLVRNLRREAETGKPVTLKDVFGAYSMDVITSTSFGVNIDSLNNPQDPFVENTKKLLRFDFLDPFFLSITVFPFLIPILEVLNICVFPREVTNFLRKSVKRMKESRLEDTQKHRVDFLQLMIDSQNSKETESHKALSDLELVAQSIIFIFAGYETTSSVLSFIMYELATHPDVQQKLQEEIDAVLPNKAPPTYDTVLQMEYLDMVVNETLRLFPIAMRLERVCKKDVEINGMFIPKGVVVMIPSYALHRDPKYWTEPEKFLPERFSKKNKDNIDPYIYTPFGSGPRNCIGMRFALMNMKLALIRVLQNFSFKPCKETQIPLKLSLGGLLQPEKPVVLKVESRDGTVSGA

For orientation: IC50 means the concentration that gives 50% inhibition. With `COc1cc(C(O)(CCN(C)C)C(c2cc3cc(Br)ccc3nc2OC)c2ccnc(OC)c2OC)c(OC)nc1OC` (racemic), the fraction unbound in series [1] was less than 0.001. The 50% inhibitory concentration (IC50) in the series with Vero was greater than 10 µg/mL.
Taken in the same sequence, the figures for `COc1cnc(OC)c(C(O)(CCN(C)C)C(c2cc3cc(Br)ccc3nc2OC)c2cccc(OC)c2F)c1` (racemic) were less than 0.001 and greater than 10 µg/mL.
In the case of `COc1nc2ccc(Br)cc2cc1C(c1cccc2c1OCO2)C(O)(CCN(C)C)c1cccnc1C` (racemic), the fraction unbound in series [1] is less than 0.001. Moreover, the values for the IC50 against Cytochrome P450 3A4 and with Vero were greater than 10 µM and greater than 10 µg/mL, respectively.
As for `COc1nc2ccc(Br)cc2cc1C(c1cccc2c1OCO2)C(O)(CCN(C)C)c1cccnc1OC` (racemic), in series [1], the fraction unbound was less than 0.001. The IC50 against Cytochrome P450 3A4 is greater than 10 µM; with Vero, greater than 10 µg/mL. Further, in series [2], the Ratio is recorded as 5.73.
Take `COc1cccc(C(c2cc3cc(Br)ccc3nc2OC)C(O)(CCN(C)C)c2cnc(C)cc2C)c1OC` (racemic): the fraction unbound in series [1] was less than 0.001. Moreover, in series [2], the Ratio was determined as 104.
Consider `COc1cc(C(O)(CCN(C)C)C(c2cc3cc(Br)ccc3nc2OC)c2ccnc(OC)c2OC)cnc1OC` (racemic), for which the fraction unbound in series [1] is less than 0.001. Also, the Ratio in series [2] is listed as 71.3. For the same molecule, the IC50 in the series with Vero is greater than 10 µg/mL.
On to `COc1cc(C(O)(CCN(C)C)C(c2cc3cc(Br)ccc3nc2OC)c2cccc(OC)c2F)c(OC)cn1` (racemic), for which the fraction unbound in series [1] is less than 0.001. Besides, the IC50 in the series on Vero is greater than 10 µg/mL.
`COc1cccc(C(c2cc3cc(C#N)ccc3nc2OC)C(O)(CCN(C)C)c2cc(C)nc(C)c2)c1F` (racemic): the fraction unbound in series [1] was less than 0.001. The IC50 was greater than 10 µM on Cytochrome P450 3A4 and greater than 10 µg/mL in the series on Vero.
As to `CCc1cc(C(O)(CCN(C)C)C(c2cc3cc(Br)ccc3nc2OC)c2cccc(OC)c2F)cc(CC)n1` (racemic), the fraction unbound in series [1] is less than 0.001. In the series on Vero, this molecule yielded an IC50 greater than 10 µg/mL.
For the molecule `COc1cccc(C(c2cc3cc(Br)ccc3nc2OC)C(O)(CCN(C)C)c2cc(C)cnc2C)c1OC` (racemic), the fraction unbound in series [1] was less than 0.001. Also, the Ratio in series [2] came out at 19.9. For the same molecule, the IC50 in the series on Vero was greater than 10 µg/mL.
As for `CCOc1cc(C(O)(CCN(C)C)C(c2cc3cc(Br)ccc3nc2OC)c2ccnc(OC)c2OC)cc(OC(C)C)n1` (racemic), the fraction unbound in series [1] was less than 0.001. This molecule also gave an IC50 in the series on Vero greater than 10 µg/mL.
For `COc1nc2ccc(Br)cc2cc1C(c1cccc(C)c1)C(O)(CCN(C)C)c1cccnc1OC` (racemic), the fraction unbound in series [1] is less than 0.001. For the same molecule, the IC50 on Cytochrome P450 3A4 was greater than 10 µM; in the series on Vero, greater than 10 µg/mL. Further, in series [2], the Ratio was 19.3.
On to `COc1nc2ccc(C#N)cc2cc1C(c1cccc(F)c1)C(O)(CCN(C)C)c1cncc(C)c1` (racemic), for which the fraction unbound in series [1] is less than 0.001. The molecule also registered an IC50 with Vero greater than 10 µg/mL.
For `CCOc1cc(C(O)(CCN(C)C)C(c2cc(OC)nc(OC)c2)c2cc3cc(Br)ccc3nc2OC)cc(OC(C)C)n1` (racemic), the fraction unbound in series [1] was less than 0.001. Further, the Ratio in series [2] came to 1650. Besides, in the series with Vero, the IC50 is greater than 10 µg/mL.
A word on the MIC90: it is an inhibitory concentration at the 90% level, which refers to growth in some studies and to a panel of isolates in others. `COc1cccc(C(c2cc3cc(Br)ccc3nc2OC)C(O)(CCN(C)C)c2cc(C)nc(C)c2)c1OC` (racemic): the MIC90 in series [3] turned out to be 0.04 µg/mL (≈ 0.0673 µM); in series [4] it was 0.07 µg/mL (≈ 0.118 µM).
Turning to `COc1cccc(C(c2cc3cc(Br)ccc3nc2OC)C(O)(CCN(C)C)c2ccc(C)nc2)c1F` (racemic), in series [1], the fraction unbound was less than 0.001. Besides, the IC50 is greater than 10 µM against Cytochrome P450 3A4 and greater than 10 µg/mL in the series with Vero.
For `COc1cccc(C(O)(CCN(C)C)C(c2cc3cc(Br)ccc3nc2OC)c2cccc3c2OCO3)n1` (racemic), the fraction unbound in series [1] was less than 0.001. Moreover, the Ratio in series [2] is reported as 10.4. In the series on Vero, the IC50 is greater than 10 µg/mL.
Taken in the same sequence, the figures for `COc1cccc(C(c2cc3cc(C#N)ccc3nc2OC)C(O)(CCN(C)C)c2cc(C)nc(C)c2)c1OC` (racemic) were less than 0.001, 6.17 and greater than 10 µg/mL.
Take `COc1nc2ccc(Br)cc2cc1C(c1cccc(C)c1)C(O)(CCN(C)C)c1cccnc1C` (racemic): in series [1], the fraction unbound is less than 0.001. Also, the 50% inhibitory concentration (IC50) was greater than 10 µM against Cytochrome P450 3A4 and greater than 10 µg/mL in the series with Vero.
In the case of `COc1nc2ccc(C#N)cc2cc1C(c1cccc(C)c1)C(O)(CCN(C)C)c1cccnc1OC` (racemic), the fraction unbound in series [1] is less than 0.001. Also, the figures for the IC50 on Cytochrome P450 3A4 and in the series with Vero were greater than 10 µM and greater than 10 µg/mL, respectively. The Ratio in series [2] was found to be 2.25.
`COc1cccc(C(c2cc3cc(Br)ccc3nc2OC)C(O)(CCN(C)C)c2cccc(C)n2)c1F` (racemic): the fraction unbound in series [1] was less than 0.001. Also, in the series on Vero, the IC50 is greater than 10 µg/mL.
In the same order, the values of `CCc1cc(C(O)(CCN(C)C)C(c2cc3cc(C#N)ccc3nc2OC)c2cccc(OC)c2F)cc(CC)n1` (racemic) are less than 0.001 and greater than 10 µg/mL.
Taken in the same sequence, the figures for `COc1nc2ccc(Br)cc2cc1[C@@H](c1ccccc1)[C@@](O)(CCN(C)C)c1cccc2ccccc12` [BEDAQUILINE] were less than 0.001 and greater than 10 µg/mL.
